# Laboratory results from PMC8757366 (ACS Omega, 2021).
# Square brackets hold non-standard residues; d marks the D form. Peptide text beside a SMILES is read from it. * marks the point of attachment. Phe(3,4-(OMe)2) = COc1ccc(C[C@H](N)C(=O)O)cc1OC; Phe(F5) = N[C@@H](Cc1c(F)c(F)c(F)c(F)c1F)C(=O)O; Lys(Et,iPr) = CCN(CCCC[C@H](N)C(=O)O)C(C)C; Cha = N[C@@H](CC1CCCCC1)C(=O)O; Nicotinoyl = O=C(c1cccnc1)*; X1 = Nc1cc(C(=O)*)ccc1Br
# How the values were obtained:
# CBX5 (HP1α) chromodomain = CBX5 (HP1α) chromodomain (Homo sapiens, UniProt P45973); test: Isothermal titration calorimetry; type: binding; conditions: for Kd: CBX5 ITC Kd, 25 °C
# Sequence of CBX5 (HP1α) chromodomain (P45973 18-75): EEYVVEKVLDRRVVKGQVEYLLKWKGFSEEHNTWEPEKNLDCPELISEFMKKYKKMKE
# In short: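 Run at 25 °C in 25 mM Tris–HCl pH 7.5, 150 mM NaCl, 2 mM β-mercaptoethanol. His-tagged chromodomain expressed in E. coli and purified by Ni affinity and size exclusion; concentration by Edelhoch method. Typically 50 μM protein with 0.5 mM compound or 100 μM with 1.0 mM, always 10:1. One 0.2 μL injection, then 26 × 1.5 μL at 180 s spacing; first point deleted; one-site fit. Mean ± SD of at least two replicates.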
# CBX5 chromodomain = CBX5 chromodomain (Homo sapiens, UniProt P45973); test: TR-FRET competition assay, CBX5; type: binding; conditions: for affinity improvement toward CBX5 over UNC5191 by TR-FRET: compared to UNC5191; for selectivity for CBX5 over CBX7: from TR-FRET IC50 values
# Sequence of CBX5 chromodomain (P45973 18-75): as above
# In short: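 Competition of biotinylated peptide tracer P42 from His-tagged chromodomain: CBX5 30 nM with 30 nM tracer, MPP8 25 nM with 50 nM tracer. Detection with 10 nM ULight-anti-6xHis and 2 nM Eu-streptavidin in 20 mM Tris pH 7.5, 150 mM NaCl, 0.05% Tween 20, 2 mM DTT. 1 h equilibration in dark; 665/615 nm ratio. 0–100% scale against DMSO and 100 μM UNC5241. Four-parameter IC50 fit; mean ± SD of three replicates.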
SMILES,Kd (CBX5 (HP1α) chromodomain; one site binding model) [nM],affinity improvement toward CBX5 over UNC5191 by TR-FRET (CBX5 chromodomain),selectivity for CBX5 over CBX7 (CBX5 chromodomain) [fold],other results
"CCN(CCCC[C@H](NC(=O)[C@H](Cc1ccccc1)NC(=O)[C@H](C)NC(=O)[C@H](Cc1ccccc1)NC(=O)c1cccnc1)C(=O)N[C@@H](CO)C(N)=O)C(C)C [UNC6384, N-((8S,11S,14S,17S)-8-(((S)-1-Amino-3-hydroxy-1-oxopropan-2-yl)carbamoyl)-11-benzyl-3-ethyl-2,14-dimethyl-10,13,16-trioxo-18-phenyl-3,9,12,15-tetraazaoctadecan-17-yl)nicotinamide] (Nicotinoyl-FAF[Lys(Et,iPr)]S-NH2)",3380,–,–,–
"CCN(CCCC[C@H](NC(=O)[C@H](Cc1ccc(OC)c(OC)c1)NC(=O)[C@H](C)NC(=O)[C@H](CC1CCCCC1)NC(=O)c1ccc(Br)c(N)c1)C(=O)N[C@@H](CO)C(N)=O)C(C)C [UNC7047, 3-Amino-N-((8S,11S,14S,17S)-8-(((S)-1-amino-3-hydroxy-1-oxopropan-2-yl)carbamoyl)-18-cyclohexyl-11-(3,4-dimethoxybenzyl)-3-ethyl-2,14-dimethyl-10,13,16-trioxo-3,9,12,15-tetraazaoctadecan-17-yl)-4-bromobenzamide] (X1-[Cha]A[Phe(3,4-(OMe)2)][Lys(Et,iPr)]S-NH2)",–,80 fold,–,Kd (CBX5 (HP1α) chromodomain; mean ± SD of three replicates): 237 ± 68 nM; potency for CBX5 relative to UNC5191 by ITC (CBX5 (HP1α) chromodomain; ITC Kd compared to UNC5191): 30 fold; IC50 (CBX5 chromodomain): 79 ± 40 nM
"CCN(CCCC[C@H](NC(=O)[C@H](CC(C)C)NC(=O)[C@H](C)NC(=O)[C@H](CC1CCCCC1)NC(=O)c1cccnc1)C(=O)N[C@@H](CO)C(N)=O)C(C)C [UNC6383, N-((8S,11S,14S,17S)-8-(((S)-1-Amino-3-hydroxy-1-oxopropan-2-yl)carbamoyl)-18-cyclohexyl-3-ethyl-11-isobutyl-2,14-dimethyl-10,13,16-trioxo-3,9,12,15-tetraazaoctadecan-17-yl)nicotinamide] (Nicotinoyl-[Cha]AL[Lys(Et,iPr)]S-NH2)",–,–,11,–
"CCN(CCCC[C@H](NC(=O)[C@H](CC(C)C)NC(=O)[C@H](C)NC(=O)[C@H](Cc1ccccc1)NC(=O)c1cccnc1)C(=O)N[C@@H](CO)C(N)=O)C(C)C [UNC5191, N-((8S,11S,14S,17S)-8-(((S)-1-Amino-3-hydroxy-1-oxopropan-2-yl)carbamoyl)-3-ethyl-11-isobutyl-2,14-dimethyl-10,13,16-trioxo-18-phenyl-3,9,12,15-tetraazaoctadecan-17-yl)nicotinamide] (Nicotinoyl-FAL[Lys(Et,iPr)]S-NH2)",6930 ± 820,–,–,–
"CCN(CCCC[C@H](NC(=O)[C@H](Cc1ccc(OC)c(OC)c1)NC(=O)[C@H](C)NC(=O)[C@H](Cc1ccccc1)NC(=O)c1cccnc1)C(=O)N[C@@H](CO)C(N)=O)C(C)C [UNC6392, N-((8S,11S,14S,17S)-8-(((S)-1-Amino-3-hydroxy-1-oxopropan-2-yl)carbamoyl)-11-(3,4-dimethoxybenzyl)-3-ethyl-2,14-dimethyl-10,13,16-trioxo-18-phenyl-3,9,12,15-tetraazaoctadecan-17-yl)nicotinamide] (Nicotinoyl-FA[Phe(3,4-(OMe)2)][Lys(Et,iPr)]S-NH2)",1270,–,–,potency for CBX5 relative to UNC6384 by ITC (CBX5 (HP1α) chromodomain; ITC Kd compared to UNC6384): 2 fold
"CCN(CCCC[C@H](NC(=O)[C@H](CC(C)C)NC(=O)[C@H](C)NC(=O)[C@H](Cc1c(F)c(F)c(F)c(F)c1F)NC(=O)c1cccnc1)C(=O)N[C@@H](CO)C(N)=O)C(C)C [UNC4869, N-((8S,11S,14S,17S)-8-(((S)-1-Amino-3-hydroxy-1-oxopropan-2-yl)carbamoyl)-3-ethyl-11-isobutyl-2,14-dimethyl-10,13,16-trioxo-18-(perfluorophenyl)-3,9,12,15-tetraazaoctadecan-17-yl)nicotinamide] (Nicotinoyl-[Phe(F5)]AL[Lys(Et,iPr)]S-NH2)",–,about 3 fold,26,–
